Experimental data taken from ChEMBL document CHEMBL1143299, “Synthesis and biological activity of novel shikonin analogues” (Bioorg Med Chem Lett, 2009).
Calls of active or inactive are those of the source. The calls are words filed in the database; no cut-off is given here.

Legend:
Format in all cases: functional, cell-based
[1] = tested on: HeLa; test: Cytotoxicity agaisnt human HeLa cells by SRB assay
Summary of the method: (§1)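 IC50 from three independent experiments; growth inhibition read by SRB (adherent lines) or MTT (HL60, K562).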

[2] = tested on: HL-60; test: Cytotoxicity against human HL60 cells by MTT assay; summary of the method: as §1
[3] = tested on: MDA-MB-231; test: Reduction of hypoxia-induced HIF1alpha accumulation in human MDA-MB-231 cells at 10 uM by Western blotting analysis
Summary of the method: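 MDA-MB-231 cells (5 × 10⁵) treated at 10 µM, held in hypoxia (1% O₂) for 10 h, then lysed in 1× SDS loading buffer (pH 6.8 Tris–HCl, DTT, SDS) and boiled. Equal lysate amounts run on 10% SDS–PAGE, transferred to nitrocellulose, probed for HIF-1α and β-actin with HRP secondary antibodies, detected by ECL. Representative of three independent experiments.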

[4] = tested on: HCT-116; test: Cytotoxicity agaisnt human HCT116 cells by SRB assay; summary of the method: as §1
[5] = tested on: K562; test: Cytotoxicity agaisnt human K562 cells by MTT assay; summary of the method: as §1
[6] = tested on: KB; test: Cytotoxicity agaisnt vincristine-resistant human KB cells by SRB assay; summary of the method: as §1
[7] = Cytotoxicity agaisnt human KB-3-1 cells by SRB assay; summary of the method: as §1
[8] = Cytotoxicity agaisnt human Rh30 cells by SRB assay; conditions: SJRH30; summary of the method: as §1
[9] = tested on: HT-29; test: Cytotoxicity agaisnt human HT29 cells by SRB assay; summary of the method: as §1
[10] = tested on: A549; test: Cytotoxicity agaisnt human A549 cells by SRB assay; summary of the method: as §1
[11] = tested on: MDA-MB-231; test: Cytotoxicity agaisnt human MDA-MB-231 cells by SRB assay; summary of the method: as §1

| Structure (SMILES) | IC50 [1] | IC50 [2] | also measured |
| --- | --- | --- | --- |
| Cc1ccc(S(=O)(=O)NC(C2=CC(=O)c3c(O)ccc(O)c3C2=O)C(C)C)cc1 (centres undefined) | 4850 nM | – | – |
| CC(C)C(NS(=O)(=O)c1ccc(Br)cc1)C1=CC(=O)c2c(O)ccc(O)c2C1=O (centres undefined) | 7650 nM | – | – |
| CC(C)C(NS(=O)(=O)c1ccc(Cl)cc1)C1=CC(=O)c2c(O)ccc(O)c2C1=O (centres undefined) | 8650 nM | – | – |
| Cc1ccccc1S(=O)(=O)NC(C1=CC(=O)c2c(O)ccc(O)c2C1=O)C(C)C (centres undefined) | 790 nM | 190 nM | – |
| CC(=O)c1ccc(S(=O)(=O)NC(C)C2=CC(=O)c3c(O)ccc(O)c3C2=O)cc1 (centres undefined) | 5760 nM | 260 nM | – |
| CC(C)=CC[C@@H](O)C1=CC(=O)c2c(O)ccc(O)c2C1=O [SHIKONIN] | 13400 nM | 440 nM | Activity [3]: Active |
| CC(C)C(NS(=O)(=O)c1cccc(Br)c1)C1=CC(=O)c2c(O)ccc(O)c2C1=O (centres undefined) | 860 nM | 790 nM | – |
| COc1ccc(S(=O)(=O)NC(C)C2=CC(=O)c3c(O)ccc(O)c3C2=O)c(OC)c1 (centres undefined) | 19500 nM | 500 nM | – |
| Cc1ccccc1S(=O)(=O)NC(C)C1=CC(=O)c2c(O)ccc(O)c2C1=O (centres undefined) | 4490 nM | 70 nM | Activity [3]: Active |
| CC(NS(=O)(=O)c1ccc(Cl)cc1)C1=CC(=O)c2c(O)ccc(O)c2C1=O (centres undefined) | 810 nM | 250 nM | IC50 [4]: 3200 nM; Activity [3]: Active; IC50 [5]: 19900 nM; IC50 [6]: 12400 nM; IC50 [7]: 6900 nM; IC50 [8]: 1900 nM; IC50 [9]: 1300 nM; IC50 [10]: 8300 nM; IC50 [11]: 4500 nM |
| Cc1ccc(S(=O)(=O)NC(C)C2=CC(=O)c3c(O)ccc(O)c3C2=O)cc1 (centres undefined) | 5340 nM | 30 nM | – |
| CC(NS(=O)(=O)c1ccc(Br)cc1)C1=CC(=O)c2c(O)ccc(O)c2C1=O (centres undefined) | 5210 nM | 100 nM | – |
| CCOC(=O)c1ccc(S(=O)(=O)NC(C)C2=CC(=O)c3c(O)ccc(O)c3C2=O)cc1 (centres undefined) | 2260 nM | 120 nM | – |
| CC(=O)c1ccc(S(=O)(=O)NC(C2=CC(=O)c3c(O)ccc(O)c3C2=O)C(C)C)cc1 (centres undefined) | 3820 nM | 110 nM | – |
| CC(NS(=O)(=O)c1cccc(Br)c1)C1=CC(=O)c2c(O)ccc(O)c2C1=O (centres undefined) | 6350 nM | 160 nM | Activity [3]: Active |
| COc1ccc(S(=O)(=O)NC(C2=CC(=O)c3c(O)ccc(O)c3C2=O)C(C)C)c(OC)c1 (centres undefined) | 2750 nM | 400 nM | – |
| COc1cc([C@@H]2c3cc4c(cc3[C@@H](O)[C@H]3COC(=O)[C@H]23)OCO4)cc(OC)c1O [4'-DEMETHYLEPIPODOPHYLLOTOXIN] | 980 nM | 820 nM | – |
| CC(C)C(NS(=O)(=O)c1ccc(F)cc1)C1=CC(=O)c2c(O)ccc(O)c2C1=O (centres undefined) | 6650 nM | – | – |
| CCOC(=O)c1ccc(S(=O)(=O)NC(C2=CC(=O)c3c(O)ccc(O)c3C2=O)C(C)C)cc1 (centres undefined) | 850 nM | 150 nM | IC50 [4]: 3800 nM; IC50 [5]: 18200 nM; IC50 [6]: 13200 nM; IC50 [7]: 11800 nM; IC50 [8]: 2600 nM; IC50 [9]: 2800 nM; IC50 [10]: 11400 nM; IC50 [11]: 4700 nM |
| COc1ccc(S(=O)(=O)NC(C)C2=CC(=O)c3c(O)ccc(O)c3C2=O)cc1 (centres undefined) | 3760 nM | 20 nM | – |
| CC(NS(=O)(=O)c1ccccc1Br)C1=CC(=O)c2c(O)ccc(O)c2C1=O (centres undefined) | 6200 nM | 120 nM | Activity [3]: Active |
| COc1ccc(S(=O)(=O)NC(C2=CC(=O)c3c(O)ccc(O)c3C2=O)C(C)C)cc1 (centres undefined) | 8950 nM | – | – |
| CC(C)C(NS(=O)(=O)c1ccccc1Br)C1=CC(=O)c2c(O)ccc(O)c2C1=O (centres undefined) | 8310 nM | 340 nM | – |
| CC(NS(=O)(=O)c1ccc(F)cc1)C1=CC(=O)c2c(O)ccc(O)c2C1=O (centres undefined) | 6410 nM | 90 nM | – |
